From ChEMBL document CHEMBL4477193, “The Natural Product Essramycin and Three of Its Isomers Are Devoid of Antibacterial Activity” (J Nat Prod, 2016)
Active and inactive are the calls of the source.

Tests used:
Type in all cases: functional, organism-based
Klebsiella aerogenes = assay: Antibacterial activity against Enterobacter aerogenes ATCC 35029 up to 128 ug/ml after 16 to 20 hrs by broth microdilution assay
How it was run: (§1)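 MIC testing across a concentration series whose top concentration was 128 μg/mL. The E. faecium strain is NCTC 7171 (ATCC 19734). The testing method follows an earlier report.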

Klebsiella pneumoniae = assay: Antibacterial activity against Klebsiella pneumoniae ATCC 700603 up to 128 ug/ml after 16 to 20 hrs by broth microdilution assay; how it was run: as §1
Acinetobacter baumannii = assay: Antibacterial activity against Acinetobacter baumannii ATCC 17961 up to 128 ug/ml after 16 to 20 hrs by broth microdilution assay; how it was run: as §1
Staphylococcus aureus = assay: Antibacterial activity against Staphylococcus aureus ATCC 29213 up to 128 ug/ml after 16 to 20 hrs by broth microdilution assay; how it was run: as §1
Escherichia coli = assay: Antibacterial activity against Escherichia coli ATCC 25922 up to 128 ug/ml after 16 to 20 hrs by broth microdilution assay; how it was run: as §1
Pseudomonas aeruginosa = assay: Antibacterial activity against Pseudomonas aeruginosa ATCC 27853 up to 128 ug/ml after 16 to 20 hrs by broth microdilution assay; how it was run: as §1
Enterococcus faecium = assay: Antibacterial activity against Enterococcus faecium ATCC 19734 up to 128 ug/ml after 16 to 20 hrs by broth microdilution assay; how it was run: as §1

Measured: Activity

Cc1cc(=O)[nH]c2nnc(CC(=O)c3ccccc3)n12
inactive: all assays above

Cc1cc(=O)n2nc(CC(=O)c3ccccc3)nc2[nH]1
inactive: all assays above

Cc1cc(=O)[nH]c2nc(CC(=O)c3ccccc3)nn12
inactive: all assays above

Cc1cc(=O)n2c(CC(=O)c3ccccc3)nnc2[nH]1
inactive: all assays above
